From PubChem BioAssay
Rows were chosen to be rich in hits. Some 4.9% of all compounds tested hit in one or more screens of this group.
STAT3 blocker: IL-6 driven STAT3 reporter inhibitors, primary screen, U3A cells, luciferase, luminescence, MLSCN library. IL-6 STAT3-luciferase reporter; host cell line lacks STAT1. AID 862, 2007. 190,000 compounds, 0.89% hits. inhibition, % at 5.5 µM;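 active means inhibition above the mean inhibition across all screened compounds plus 3 SD, cut at about 44% in these data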;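 further: 0% = DMSO only wells and 100% = 100 µM nifuroxazide control wells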
STAT1 activator: STAT1 signaling activators, primary screen, cell-based, HTS, luciferase reporter. NIH 3T3 STAT1-luciferase reporter, IFN-gamma, luminescence; 100% = IFN-gamma alone, no compound. activation (% of control), % at 5.5 µM. 200,000 compounds, 2.6% hits. AID 932, 2007;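 active means activation above the screen-wide mean activation plus 3 SD, cut at about 130% in these data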;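 further: raw ratio to IFN-gamma control signal so 100% means no change and 0% no light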
APP 5'UTR act: activators of APP 5'UTR luciferase reporter, primary screen, SH-SY5Y cells; SH-SY5Y APP 5'UTR luciferase reporter, luminescence; zero percent = DMSO vehicle wells; activation, % at 2 µM; 190,000 compounds, 1% hits; AID 1276, 2008;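 active means activation above a set limit, based on mean plus 3 SD of controls, cut at about 140% in these data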
STAT1 inh: STAT1 signaling inhibitors, primary screen, cell-based, HTS, luciferase reporter | NIH 3T3 STAT1-luciferase reporter, IFN-gamma, luminescence | inhibition, % at 5.5 µM | 200,000 compounds, 0.35% hits | AID 920, 2007;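 active means inhibition above a set limit, the mean inhibition across all tested compounds plus 3 SD, cut at about 34% in these data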;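 further: 0% = IFN-gamma with DMSO and 100% = IFN-gamma with 300 µM nifuroxazide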
NF-kB neuron act: activators of NF-kB expression in neurons, primary screen, cell-based, HTS. human neuronal cells, NF-kB reporter expression; hits give high values. fold change at 12.5 µM. 190,000 compounds, 1.6% hits. AID 1239, 2008; in the data active means fold change above about 3.3
STAT3 activator: IL-6 driven STAT3 reporter potentiators, primary screen, U3A cells, luciferase, luminescence, MLSCN library. IL-6 STAT3-luciferase reporter; 100% = signal with IL-6 EC80 alone. activation (% of control), % at 5.6 µM. 190,000 compounds, 0.91% hits. AID 871, 2007;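 active means activation above the screen-wide mean of compound activation plus 3 SD, cut at about 130% in these data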;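 further: 0% = background luminescence of wells with medium and substrate only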
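Material: human U3A cells carrying STAT3-luciferase construct. Measured by: reporter luminescence signal. Timing: compound 1 h, then IL-6 6 h at 37 °C.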
STAT1 activ conf: STAT1 signaling activators, confirmation, cell-based, HTS, luciferase reporter; shares compounds with STAT1 activator; NIH 3T3 STAT1-luciferase reporter, IFN-gamma potentiation, luminescence; 100% = IFN-gamma EC80 alone, no compound; activation (% of control), % at 5.7 µM; 1,200 compounds, 97% hits; AID 1262, 2008;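 active means activation above a set limit carried over from the earlier primary STAT1 screen, cut at about 140% in these data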;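 further: simple ratio to median IFN-gamma plus DMSO wells so 0% means no light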
NFkB act: NF-kB reporter activators, TNF-alpha stimulated, counter-screen for STAT1 activator project, cell-based, HEK293T, luciferase luminescence; shares compounds with STAT1 activator; 100% = TNF-alpha with vehicle only; activation (% of control), % at 5.7 µM; 1,200 compounds, 43% hits;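 active means activation above the mean of solvent-only control wells plus 3 SD, set per campaign, cut at about 130% in these data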;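 further: TNF-alpha given at a submaximal dose yielding about 80% of full reporter signal; values are well signal over median control so 100% means no change and 0% no light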
STAT3 act 2: STAT3 reporter activation by STAT1 hits, confirmation, counter-screen for STAT1 activator project, U3A cells, luciferase, luminescence | 1,200 compounds, 46% hits | AID 1316, 2008 | IL-6; cells lack STAT1; 100 = IL-6 alone, no compound effect | shares compounds with STAT1 activator | activation (% of control), % at 5.7 µM;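 active means activation above the solvent-only control well mean plus 3 SD, set per plate batch, cut at about 110% in these data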;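 further: 0% = no luminescence and 100% = median IL-6 plus DMSO wells; higher means more STAT3 reporter activation so hits are non-selective activators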
Starred values were filed as active, the others as inactive; . = not tested or not shown.

SMILES | STAT3 blocker | STAT1 activator | APP 5'UTR act | STAT1 inh | NF-kB neuron act | STAT3 activator | STAT1 activ conf | NFkB act | STAT3 act 2
NC(=S)N/N=C/c1ccc(-c2ccccc2)o1 | 17 | 115 | 5 | -16 | 1.4 | 89 | . | . | .
Cc1ccc2nc(NC(=O)Cc3cccs3)sc2c1 | 25 | 154* | 94 | -58 | 3.7* | 84 | 180* | 137* | 87
NC(=O)c1c(NC(=O)c2cc3ccccc3o2)sc2c1CCC2 | 35 | 181* | 98 | -88 | 1.2 | 71 | 196* | 108 | 118*
CC(Sc1nc(-c2ccccc2)cc(C(F)(F)F)n1)C(=O)O (stereo not drawn) | 11 | 94 | -18 | 5 | 1.1 | 92 | . | . | .
Cn1c(NC(=O)Cc2cccc3ccccc23)cc(=O)n(C)c1=O | 9 | 104 | -12 | -4 | 0.9 | 96 | . | . | .
CCC1CCC(NC(=O)Nc2cccc(OC)c2)CC1 (stereo not drawn) | -12 | 159* | 158* | -67 | 4.5* | 113 | 168* | 132 | 123*
O=C(O)c1cccc(NC(=S)N/N=C/c2cccnc2)c1 | 13 | 104 | 33 | -6 | 1.4 | 91 | . | . | .
Cc1ccc(N=Cc2sc(O)c3ccccc23)cc1 | -33 | 202* | 193* | -115 | 13* | 129 | 323* | 153* | 121*
Cc1cc(C(=O)Nc2sc3c(c2C#N)CCC(C)C3)cs1 (stereo not drawn) | 4 | 152* | 30 | -57 | 1.8 | 99 | 199* | 141* | 114*
O=C(Nc1nc2ccccc2s1)NC1CCCCC1 | 18 | 161* | 144* | -68 | 9.2* | 93 | 226* | 132 | 117*
Cc1ccc(S(=O)(=O)N2CCN(C(=O)c3ccccc3)CC2)c(C)c1NS(C)(=O)=O | -8 | 98 | -18 | 0 | 1.3 | 108 | . | . | .
Cc1cccc2c(N)c3c(nc12)CCCC3 (tested in a mixture with another compound) | -8 | 118 | 19 | -22 | 1.8 | 109 | . | . | .
CCCCNc1nc(N)nc(-c2cc(Cl)ccc2O)n1 | -7 | 178* | 155* | -89 | 1.6 | 110 | 230* | 145* | 154*
O=C(Nc1ccc2c(c1)OCO2)c1ccc(Br)s1 | -13 | 181* | 162* | -77 | 10* | 114 | 204* | 131 | 132*
COc1cccc(N(C(=O)c2nc3nccc(C)n3n2)c2nc3ccccc3s2)c1 | 1 | 173* | 190* | -81 | 6* | 102 | 230* | 177* | 114*
CCCn1c(SCC(=O)Nc2cc(S(=O)(=O)N3CCOCC3)ccc2OC)n[nH]c1=O | 0 | 99 | 12 | 1 | 1.4 | 98 | . | . | .
Cc1nc(N)sc1-c1csc(Nc2ccccn2)n1 | -3 | 169* | 72 | -76 | 1 | 106 | 183* | 131 | 129*
CC(C)c1ccc(NC(=O)c2snc3ccc(Cl)cc23)cc1 | -31 | 158* | 120 | -64 | 2.3 | 131 | 194* | 126 | 139*
NNC(=O)c1ccc(COc2cccc3ccccc23)cc1 | 2 | 105 | 13 | -5 | 0.81 | 95 | . | . | .
CCN(CC(=O)Nc1ccc2c(c1)OCCO2)C(=O)/C=C/c1ccccc1 | -12 | 109 | -9 | -11 | 1.6 | 111 | . | . | .
CC(=O)c1cccc(Nc2ccc(-c3ccccc3F)nn2)c1 | 1 | 152* | 134 | -58 | 2.1 | 101 | 179* | 130 | 103
CCOc1cc(CNC2CCCC2)ccc1OCc1ccccc1Cl | 1 | 87 | -26 | 12 | 1.1 | 101 | . | . | .
O=C(/C=C/Nc1cccc(F)c1)c1ccco1 | -6 | 154* | 102 | -51 | 3.9* | 106 | 192* | 125 | 116*
Cc1nn(Cc2ccccc2Cl)c(Cl)c1C(=O)NCCc1ccccc1 | -5 | 173* | . | -82 | 3.5* | 105 | 193* | 120 | 141*
COc1ccc(C)cc1C1=Nc2ccccc2C1(C)C | 9 | 90 | 0 | 11 | 1 | 95 | . | . | .
SMILES | STAT3 blocker | STAT1 activator | APP 5'UTR act | STAT1 inh | NF-kB neuron act | STAT3 activator | STAT1 activ conf | NFkB act | STAT3 act 2
COc1ccc2c(c1)oc(=O)c1cc(OC)ccc12 | . | 153* | 83 | -60 | 2.4 | . | 152* | 124 | 103
Cc1ccc(/C=C2/CCc3c([nH]c4ccccc34)C2=O)cc1 | 12 | 161* | 156* | -68 | 2.5 | 98 | 188* | 141* | 114*
CCc1nnc(NC(=O)c2sc3nc4c(cc3c2N)CCCCC4)s1 | -6 | 155* | 70 | -61 | 3.4* | 106 | 187* | 135* | 117*
COc1ccc2nc(NC(=O)Nc3ccccc3)sc2c1 | 24 | 205* | 189* | -116 | 9.1* | 81 | 280* | 117 | 98
O=C1C2C3C=CC(CC3)C2C(=O)N1c1ccccc1[N+](=O)[O-] (stereo not drawn) | 8 | 97 | -5 | 3 | 1 | 95 | . | . | .
CCC(N=c1cc(-c2ccc(OC)cc2)oc2ccc(C)cc12)C(=O)O (stereo not drawn) | 4 | 164* | 147* | -72 | 3.1 | 100 | 137* | 120 | 99
C=CS(=O)(=O)c1ccc(Oc2ccc(S(=O)(=O)C=C)cc2)cc1 | 40 | 323* | -90 | -246 | 0.99 | 67 | 189* | 79 | 114*
O=C(Nc1cccc(NC(=O)c2cccnc2)c1)c1cccnc1 | 14 | 94 | -13 | 6 | 0.45 | 91 | . | . | .
O=C(N/N=C/c1cn(-c2ccccc2)nc1-c1cc2ccccc2o1)c1c[nH]c2ccccc12 | -2 | 187* | 187* | -94 | . | 108 | 199* | 135* | 105
COc1cc(/C=C/c2nc3ccccc3s2)cc(OC)c1O | 19 | 114 | 129 | -15 | 1.1 | 91 | . | . | .
C/C(=N\NC(=O)c1ccncc1)c1cccs1 | 12 | 120 | -5 | -25 | 1.3 | 97 | . | . | .
COc1ccc(N/C=C/C(=O)c2ccc(Oc3ncccn3)cc2)cc1 | 28 | 106 | -10 | -7 | 1.2 | 85 | . | . | .
